Measurements taken from ChEMBL document CHEMBL3600302, “A Ligand-Based Drug Design. Discovery of 4-Trifluoromethyl-7,8-pyranocoumarin as a Selective Inhibitor of Human Cytochrome P450 1A2” (J Med Chem, 2015).

Key:
Cytochrome P450 1A1 = target: T1, Cytochrome P450 1A1 (Homo sapiens, UniProt P04798); test: Inhibition of human microsomal CYP1A1-dependent ethoxyresorufin-O-deethylase activity by spectrofluorimetric analysis in presence of NADPH regenerating solution
T1 sequence (P04798 whole entry): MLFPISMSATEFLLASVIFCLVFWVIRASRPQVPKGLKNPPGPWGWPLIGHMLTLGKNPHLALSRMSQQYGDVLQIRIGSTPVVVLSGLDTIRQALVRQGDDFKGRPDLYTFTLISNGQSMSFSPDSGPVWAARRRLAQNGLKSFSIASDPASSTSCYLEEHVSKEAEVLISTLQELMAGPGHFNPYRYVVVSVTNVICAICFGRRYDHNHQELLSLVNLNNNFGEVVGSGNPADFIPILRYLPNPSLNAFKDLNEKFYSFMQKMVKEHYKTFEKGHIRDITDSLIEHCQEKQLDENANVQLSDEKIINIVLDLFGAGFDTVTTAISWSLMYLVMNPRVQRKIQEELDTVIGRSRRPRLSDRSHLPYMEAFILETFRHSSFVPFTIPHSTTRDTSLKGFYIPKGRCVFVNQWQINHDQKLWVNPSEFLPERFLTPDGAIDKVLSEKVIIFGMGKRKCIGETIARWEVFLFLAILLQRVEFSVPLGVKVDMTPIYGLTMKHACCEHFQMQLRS
Outline: (§1)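 Microsomal P450 (final 5 nM) in 0.1 M potassium phosphate pH 7.6 with MgCl2 at 37 °C. Substrate final 5 µM: ethoxyresorufin for 1A1/1B1, methoxyresorufin for 1A2. […] Ki was taken as the x-intercept of Dixon plots (1/v0 vs [I]). Mean ± SD of three independent experiments. Selectivity ratios are ratios of these Ki.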

Cytochrome P450 1A2 [1] = target: T2, Cytochrome P450 1A2 (Homo sapiens, UniProt P05177); test: Inhibition of human microsomal CYP1A2-dependent methoxyresorufin-O-demethylase activity by spectrofluorimetric analysis in presence of NADPH regenerating solution
T2 sequence (P05177 whole entry): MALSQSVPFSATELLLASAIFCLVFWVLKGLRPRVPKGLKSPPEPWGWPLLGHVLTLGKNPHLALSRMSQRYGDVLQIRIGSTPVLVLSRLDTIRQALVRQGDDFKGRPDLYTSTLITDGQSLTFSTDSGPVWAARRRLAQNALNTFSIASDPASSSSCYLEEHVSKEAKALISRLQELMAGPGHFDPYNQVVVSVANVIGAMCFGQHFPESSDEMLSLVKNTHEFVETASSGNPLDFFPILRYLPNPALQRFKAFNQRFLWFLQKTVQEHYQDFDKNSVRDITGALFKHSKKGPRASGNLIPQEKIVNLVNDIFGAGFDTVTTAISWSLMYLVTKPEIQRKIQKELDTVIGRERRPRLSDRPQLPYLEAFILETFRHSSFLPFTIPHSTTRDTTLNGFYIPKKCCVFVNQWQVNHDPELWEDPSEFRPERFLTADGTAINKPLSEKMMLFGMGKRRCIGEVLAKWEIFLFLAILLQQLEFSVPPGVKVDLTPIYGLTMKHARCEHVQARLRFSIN
Outline: (§2)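 Microsomal P450 (final 5 nM) in 0.1 M potassium phosphate pH 7.6 with MgCl2 at 37 °C. Substrate final 5 µM: ethoxyresorufin for 1A1/1B1, methoxyresorufin for 1A2. Ki was taken as the x-intercept of Dixon plots (1/v0 vs [I]). Mean ± SD of three independent experiments. Selectivity ratios are ratios of these Ki.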

Cytochrome P450 1B1 = target: T3, Cytochrome P450 1B1 (Homo sapiens, UniProt Q16678); test: Inhibition of human microsomal CYP1B1-dependent ethoxyresorufin-O-deethylase activity by spectrofluorimetric analysis in presence of NADPH regenerating solution; outline: as §2
T3 sequence (Q16678 whole entry): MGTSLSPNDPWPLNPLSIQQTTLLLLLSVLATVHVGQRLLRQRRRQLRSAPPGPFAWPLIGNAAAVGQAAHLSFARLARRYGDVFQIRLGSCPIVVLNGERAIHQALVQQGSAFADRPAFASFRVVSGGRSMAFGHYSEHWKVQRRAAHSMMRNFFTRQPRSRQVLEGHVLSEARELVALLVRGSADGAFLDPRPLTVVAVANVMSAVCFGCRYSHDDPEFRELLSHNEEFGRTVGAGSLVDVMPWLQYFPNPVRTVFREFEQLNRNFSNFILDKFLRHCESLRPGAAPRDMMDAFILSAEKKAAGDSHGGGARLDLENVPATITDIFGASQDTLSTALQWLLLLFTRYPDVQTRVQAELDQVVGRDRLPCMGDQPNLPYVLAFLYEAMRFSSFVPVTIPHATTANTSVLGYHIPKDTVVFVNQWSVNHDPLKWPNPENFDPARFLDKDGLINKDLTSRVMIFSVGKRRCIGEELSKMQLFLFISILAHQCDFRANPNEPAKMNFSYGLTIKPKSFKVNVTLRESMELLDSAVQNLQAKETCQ

Homo sapiens [2] = species on record: Homo sapiens; test: Selectivity ratio of Ki for human microsomal CYP1A1 to Ki for human microsomal CYP1A2; outline: as §1
Homo sapiens [3] = species on record: Homo sapiens; test: Selectivity ratio of Ki for human microsomal CYP1B1 to Ki for human microsomal CYP1A2; outline: as §1
Cytochrome P450 1A2 [4] = target: T2, Cytochrome P450 1A2; test: Time-dependent inhibition of human microsomal CYP1A2-dependent methoxyresorufin-O-demethylase activity by spectrofluorimetric analysis in presence of NADPH regenerating solution
Outline: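 1A2 MROD run with NADPH at 0.0125, 0.025, 0.05 and 0.1 µM inhibitor, product monitored continuously over 6 min. Activity at different times came from first derivatives of product curves, expressed as % of control remaining. KI and limiting kinact were derived from the resulting linear plot.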

[5] = target: T4, Aryl hydrocarbon receptor (Homo sapiens, UniProt P35869); test: Activation of human AhR expressed in Saccharomyces cerevisiae MYA-3637 assessed as upregulation of cytochrome P450 expression at <10^-6 M by LacZ reporter assay; type: ADME
T4 sequence (P35869 whole entry): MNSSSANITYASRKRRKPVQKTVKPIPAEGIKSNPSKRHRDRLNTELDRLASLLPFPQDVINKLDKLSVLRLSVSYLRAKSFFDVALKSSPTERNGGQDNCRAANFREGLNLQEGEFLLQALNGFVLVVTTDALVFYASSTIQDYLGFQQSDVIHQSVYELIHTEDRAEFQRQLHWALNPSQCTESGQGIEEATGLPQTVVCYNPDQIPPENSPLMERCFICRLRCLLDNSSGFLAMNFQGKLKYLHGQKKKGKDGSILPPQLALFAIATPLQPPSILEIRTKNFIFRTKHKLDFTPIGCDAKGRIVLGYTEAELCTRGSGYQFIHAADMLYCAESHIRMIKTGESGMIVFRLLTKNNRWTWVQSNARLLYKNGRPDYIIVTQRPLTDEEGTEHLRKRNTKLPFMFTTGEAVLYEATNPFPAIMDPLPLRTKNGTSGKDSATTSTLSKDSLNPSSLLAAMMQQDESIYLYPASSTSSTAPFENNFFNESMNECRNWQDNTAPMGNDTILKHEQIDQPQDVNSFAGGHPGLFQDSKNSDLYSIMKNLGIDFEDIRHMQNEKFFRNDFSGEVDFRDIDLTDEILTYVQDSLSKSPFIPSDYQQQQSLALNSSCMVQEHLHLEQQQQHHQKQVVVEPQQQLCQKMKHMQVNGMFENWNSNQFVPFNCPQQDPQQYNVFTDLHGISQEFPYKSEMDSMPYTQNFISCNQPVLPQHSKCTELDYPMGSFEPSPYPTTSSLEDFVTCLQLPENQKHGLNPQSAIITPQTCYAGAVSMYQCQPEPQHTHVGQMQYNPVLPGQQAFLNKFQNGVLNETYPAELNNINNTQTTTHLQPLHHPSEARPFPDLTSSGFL
Outline: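 Yeast with integrated human AhR (GAL promoter) and lacZ reporter plasmid, grown on tryptophan-free synthetic minimal medium with galactose instead of glucose. Compounds in DMSO (1% v/v final) added to overnight culture in quadruplicate and left until next day. Abs600 read, then lysis buffer with sarcosyl, DTT and ONPG added. Abs405/Abs600 taken as activation. 10^-8 M βNF positive control. At least three repeats.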

Cytochrome P450 1A2 [6] = target: T2, Cytochrome P450 1A2; test: Inhibition of CYP1A2-dependent methoxyresorufin-O-demethylase activity in human HepG2 cells at > 10^-6 M preincubated for 24 hrs followed by substrate addition measured at 10, 30, 60 mins by fluorescence assay; type: cell-based; conditions: hepg2, 1 h
Outline: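 HepG2 cells (DMEM, 10% FBS, 37 °C, 5% CO2), 2 × 10^5 per well, plated overnight. Exposed 24 h to compound at final 10^-4 to 10^-7 M in DMSO. 10^-5 M βNF positive control, DMSO blank. Then washed with PBS and given medium with 5 × 10^-6 M methoxyresorufin. Resorufin fluorescence (ex 535/em 585 nm) read at 10, 30, 60 min. Triplicate, three independent experiments, unpaired t test.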

HepG2 = test: Cytotoxicity against human HepG2 cells assessed as cell viability up to 10^-5 M after 72 hrs by MTT assay; type: cell-based; conditions: hepg2, 72 h

O=c1cc(C(F)(F)F)c2ccc3c(c2o1)C=CCO3
Ki (Cytochrome P450 1A1): 60.6 µM | Ki (Cytochrome P450 1A2 [1]): 0.39 µM | Ki (Cytochrome P450 1B1): 20.4 µM | Ratio Ki (Homo sapiens [2]): 155 | Ratio Ki (Homo sapiens [3]): 52 | TDI (Cytochrome P450 1A2 [4]): Not Active | Activity [5]: Not Active | inhibition (INH) (Cytochrome P450 1A2 [6]): Active | Activity (HepG2): Non-toxic
